Consider eleven compounds from ChEMBL document CHEMBL3108757, “Synthesis and cytostatic evaluation of 4-N-alkanoyl and 4-N-alkyl gemcitabine analogues” (J Med Chem, 2014).

The structures appear in SMILES notation.

In data set [1] the test system is Serum. Kind of data set: Prodrug conversion in human serum assessed as dFdU formation at 100 uM up to 240 mins by HPLC analysis. In kind it is ADME, cell-free. The following applies: 4 h. In short, it runs like this:
(§1)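 Compound at 100 μM in 50% human serum in PBS, 37 °C; aliquots taken at 0, 60 and 240 min; reverse-phase RP-18 HPLC (acetonitrile/H₂O) resolving dFdU and gemcitabine.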

The test system of data set [2] is Liver. In words: Prodrug conversion in mouse liver assessed as dFdU formation at 100 uM after 2 hrs by HPLC analysis. The data set is classed as ADME, tissue-based. In short, it runs like this:
(§2)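 Compound at 100 μM in murine liver extract in PBS, 37 °C; sampled at 0, 30 and 120 min; reverse-phase RP-18 HPLC (acetonitrile/H₂O) resolving dFdU and gemcitabine.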

In data set [3] the test system is CCRF-CEM. In words: Ratio of IC50 for human dCK-deficient CEM cells to IC50 for human CEM cells. In kind it is functional.
Data set [4] concerns CCRF-CEM. In words: Cytostatic activity against human dCK-deficient CEM cells after 3 days by coulter counter analysis. As to conditions: 72 h; call rule not given here. The data set is classed as functional, cell-based. The method in brief:
(§3)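 CEM T-lymphocyte cultures exposed to compound, 3 days at 37 °C; living cells counted by Coulter counter; IC50 is the concentration inhibiting proliferation by 50%.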

For another data set, the system named is L1210. Kind of data set: Cytostatic activity against mouse L1210 cells after 2 days by coulter counter analysis. In kind it is functional, cell-based. As to conditions: L1210, 48 h. The method in brief:
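Murine leukemia L1210 cultures exposed to compound, 2 days at 37 °C; living cells counted by Coulter counter; IC50 is the concentration inhibiting proliferation by 50%.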

The next data set deals with HeLa. In words: Cytostatic activity against human HeLa cells after 4 days by coulter counter analysis. As to conditions: 96 h. In kind it is functional, cell-based. The method in brief: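 HeLa cervix carcinoma cultures exposed to compound, 4 days at 37 °C; viable cells counted by Coulter counter; IC50 is the concentration giving 50% inhibition of proliferation.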

Data set [5] concerns Serum. Kind of data set: Prodrug conversion in human serum assessed as gemicitabine formation at 100 uM by HPLC analysis. In kind it is ADME, cell-free. In short, it runs like this: as §1
For data set [6], the system named is CCRF-CEM. Kind of data set: Cytostatic activity against human CEM cells after 3 days by coulter counter analysis. The data set is classed as functional, cell-based. As to conditions: 72 h. In short, it runs like this: as §3
For data set [7], the system named is Liver. In words: Prodrug conversion in mouse liver at 100 uM after 2 hrs by HPLC analysis. In kind it is ADME, tissue-based. The method in brief:
as §2

In a further data set the test system is MCF7. In words: Cytostatic activity against human MCF7 cells after 4 days by coulter counter analysis. As to conditions: MCF7, 96 h.
For data set [8], the system named is Liver. In words: Prodrug conversion in mouse liver assessed as gemicitabine formation at 100 uM by HPLC analysis. In kind it is ADME, tissue-based. In short, it runs like this:
as §2

For data set [9], the system named is Liver. Kind of data set: Prodrug conversion in mouse liver assessed as dFdU formation at 100 uM by HPLC analysis. The data set is classed as ADME, tissue-based. In short, it runs like this:
as §2

Data set [10] deals with Deoxycytidine kinase (Homo sapiens) (UniProt P27707). In words: Activity at recombinant dCK (unknown origin) at 100 uM by HPLC analysis.
Data set [11] relates to Serum. In words: Metabolic stability in human serum assessed as dFdU formation at 100 uM up to 240 mins by HPLC analysis. The data set is classed as ADME, cell-free. As to conditions: 4 h. The method in brief: as §1

Deoxycytidine kinase (Homo sapiens), sequence (P27707 whole entry, looked up): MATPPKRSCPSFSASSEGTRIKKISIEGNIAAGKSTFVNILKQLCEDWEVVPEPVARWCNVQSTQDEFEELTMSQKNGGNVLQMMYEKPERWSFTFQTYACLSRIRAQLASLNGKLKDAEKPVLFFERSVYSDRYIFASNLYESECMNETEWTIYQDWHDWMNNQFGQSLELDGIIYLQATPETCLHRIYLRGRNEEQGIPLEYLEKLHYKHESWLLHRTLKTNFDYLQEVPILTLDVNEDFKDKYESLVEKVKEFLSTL

Take `O=c1nc(NCCCCCCCCCCCO)ccn1[C@@H]1O[C@H](CO)[C@@H](O)C1(F)F`: the Stability entry in the data set with Serum [1], in the data set with Liver [2], in the data set with Serum [5] and in the data set on Liver [7] was “Stable” in each case. The “Ratio IC50” value with CCRF-CEM [3] is listed as 2. Further, the IC50 in the data set with CCRF-CEM [4] was 140000 nM; in the data set with L1210, 29000 nM; with HeLa it was 22000 nM; with CCRF-CEM [6], 86000 nM; in the data set with MCF7, 27000 nM.
As to `CCCCCCCCCCC(=O)Nc1ccn([C@@H]2O[C@H](CO)[C@@H](O)C2(F)F)c(=O)n1`, the IC50 turned out to be 5800 nM in the data set on CCRF-CEM [4]; 14 nM in the data set with L1210; 8.9 nM in the data set on HeLa; 60 nM with CCRF-CEM [6]; 5.3 nM with MCF7.
Turning to `O=C(CCCCCCCCCCO)Nc1ccn([C@@H]2O[C@H](CO)[C@@H](O)C2(F)F)c(=O)n1`, the Drug metabolism entry in the data set with Serum [1], with Liver [8], with Serum [5] and in the data set on Liver [9] was “Active” in each case. The IC50 in the data set on CCRF-CEM [4] was determined as 19000 nM; in the data set on L1210 it was 23 nM; with HeLa it was 49 nM; in the data set on CCRF-CEM [6], 240 nM; in the data set on MCF7 it was 8.1 nM.
As for `CCCC(CCC)C(=O)Nc1ccn([C@@H]2O[C@H](CO)[C@@H](O)C2(F)F)c(=O)n1` [LY-2334737], the IC50 with CCRF-CEM [4] was found to be 161000 nM; with L1210 it was 1100 nM; with HeLa, 760 nM; with CCRF-CEM [6] it was 5200 nM; with MCF7, 550 nM.
The like results for `C=CCCCCCCC(=O)Nc1ccn([C@@H]2O[C@H](CO)[C@@H](O)C2(F)F)c(=O)n1` were, in that order, 20000 nM, 24 nM, 42 nM, 140 nM and 7.9 nM.
As for `O=C(CCCCCCCCCCF)Nc1ccn([C@@H]2O[C@H](CO)[C@@H](O)C2(F)F)c(=O)n1`, the Activity in [10] is less than 1%. The IC50 with CCRF-CEM [4] turned out to be 7200 nM; with L1210, 53 nM; with HeLa, 11 nM; in the data set on CCRF-CEM [6], 59 nM; in the data set on MCF7, 7.7 nM.
On to `C=CCCCCCCCCCCC(=O)Nc1ccn([C@@H]2O[C@H](CO)[C@@H](O)C2(F)F)c(=O)n1`, for which, in [10], the Activity is less than 1%. Besides, the IC50 came out at 6800 nM in the data set with CCRF-CEM [4]; 21 nM with L1210; 13 nM in the data set on HeLa; 69 nM in the data set on CCRF-CEM [6]; 7.9 nM with MCF7.
With `C=CCCCCCCCCCNc1ccn([C@@H]2O[C@H](CO)[C@@H](O)C2(F)F)c(=O)n1`, the Ratio IC50 in the data set on CCRF-CEM [3] was 4.6. Moreover, the IC50 amounted to 60000 nM in the data set with CCRF-CEM [4]; 7000 nM with L1210; 3400 nM in the data set on HeLa; 13000 nM with CCRF-CEM [6]; 28000 nM in the data set with MCF7.
Take `C=CCCCCCCCCC(=O)Nc1ccn([C@@H]2O[C@H](CO)[C@@H](O)C2(F)F)c(=O)n1`: the IC50 with CCRF-CEM [4] was found to be 12000 nM; with L1210 it was 18 nM; in the data set on HeLa, 12 nM; in the data set with CCRF-CEM [6], 71 nM; in the data set on MCF7, 6.2 nM.
For the compound `Nc1ccn([C@@H]2O[C@H](CO)[C@@H](O)C2(F)F)c(=O)n1` [GEMCITABINE], the Stability result in the data set with Serum [11] is given as “Unstable”. In addition, in [10], the Activity turned out to be 15%. In addition, the IC50 stood at 7600 nM in the data set with CCRF-CEM [4]; 13 nM in the data set on L1210; 9.9 nM in the data set with HeLa; 69 nM in the data set with CCRF-CEM [6]; 7.2 nM with MCF7.
For `O=c1nc(NCCCCCCCCCCCF)ccn1[C@@H]1O[C@H](CO)[C@@H](O)C1(F)F`, in the data set with CCRF-CEM [3], the Ratio IC50 stood at 4.8. Further, the IC50 in the data set on CCRF-CEM [4] turned out to be 134000 nM; in the data set on L1210, 28000 nM; with HeLa, 17000 nM; in the data set on CCRF-CEM [6], 28000 nM; in the data set on MCF7, 26000 nM.
